Laboratory results: ChEMBL document CHEMBL5614410, “Design, Synthesis, and Evaluation of p53Y220C Acetylation Targeting Chimeras (AceTACs)” (J Med Chem, 2024)
Values belong to the compound of their own block, whether it stands above or below them. Activity calls are given as the source filed them. The rule behind the calls is not given here.

What was measured:
[1] = Cytotoxicity against human PNT2 cells assessed as inhibition of cell growth at 10 uM incubated for 72 hrs by WST-8 assay; format: toxicity, cell-based
Procedure, shortened: (§1)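 U2OS (WT p53) or normal prostate PNT2 cells were treated for 72 h at the indicated concentrations. Viability is mean ± SD of technical triplicates from two biological experiments.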

[2] = Cytotoxicity against human U2OS cells harboring wild type p53 assessed as inhibition of cell growth at 10 uM incubated for 72 hrs by WST-8 assay; format: toxicity, cell-based; procedure, shortened: as §1
[3] = test system: NCI-H1299; assay: Antiproliferative activity against p53-null human NCI-H1299 cells assessed as reduction in cell viability at 0.47 to 15 uM incubated for 3 days by WST-8 assay; format: functional, cell-based; settings: dose 0.47-15 µM, time 3.0 day
Procedure, shortened: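 p53-null NCI-H1299 cells were exposed to compound across the concentration series for 72 h before the viability read-out. Data are mean ± SD from three independent experiments.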

[4] = test system: Cellular tumor antigen p53 (Homo sapiens), P04637 [Y220C]; assay: Induction of FLAG-tagged p53Y220C mutant acetylation (unknown origin) expressed in human NCI-H1299 cells assessed as increase in p53 acetylation at lysine 382 residue at 10 uM incubated for 24 hrs by western blot analysis relative to control; format: cell-based
Procedure, shortened: (§2)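 NCI-H1299 (p53Y220C) cells were treated at 0.1–10 μM (0.1, 0.3, 1, 3 or 10 μM) for 24 h. Lysates were Western blotted for p53 and p53K382ac, with vinculin as loading control. p53K382ac was normalised to total p53Y220C and quantified from two or three independent experiments.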

[5] = test system: Cellular tumor antigen p53 (Homo sapiens), P04637 [Y220C]; assay: Induction of p53Y220C mutant acetylation in human BXPC-3 cells expressing p300/CBP assessed as increase in p53 acetylation at lysine 382 residue at 1 to 10 uM incubated for 24 hrs by western blot analysis; format: cell-based; settings: dose 1-10 µM
Procedure, shortened: (§3)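 BxPC3 or NUGC-3 cells, which endogenously carry p53Y220C, were dosed at 1, 3 or 10 μM (or DMSO) for 24 h. Lysates were immunoblotted for p53 and p53 K382ac, with vinculin loading control. Blots are representative of two independent experiments.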

[6] = test system: NCI-H1299; assay: Antiproliferative activity against human NCI-H1299 cells expressing p53Y220C mutant and transfected with p300 siRNA assessed as reduction in cell viability at 0.47 to 15 uM incubated for 3 days by WST-8 assay; format: functional, cell-based; settings: dose 0.47-15 µM, time 3.0 day
Procedure, shortened: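 NCI-H1299 p53Y220C cells were first transfected with p300 siRNA for 72 h, then exposed to compound across the concentration series for 72 h. Viability is mean ± SD from three independent experiments.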

[7] = test system: Cellular tumor antigen p53 (Homo sapiens), P04637 [Y220C]; assay: Induction of p53Y220C mutant acetylation in human NUGC-3 cells expressing p300/CBP assessed as increase in p53 acetylation at lysine 382 residue at 1 to 10 uM incubated for 24 hrs by western blot analysis; format: cell-based; settings: dose 1-10 µM; procedure, shortened: as §3
[8] = test system: Cellular tumor antigen p53 (Homo sapiens), P04637 [Y220C]; assay: Stabilization of FLAG-tagged p53Y220C mutant (unknown origin) expressed in human NCI-H1299 cells assessed as upregulation of p21 mRNA expression at 3 uM incubated for 24 hrs by RT-qPCR analysis; format: cell-based
Procedure, shortened: (§4)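 NCI-H1299 p53Y220C cells were treated with 3 μM or DMSO for 24 h, followed by RT-qPCR of p53 target genes. Each transcript was normalized to GAPDH, then expressed relative to the DMSO control. Values are mean ± SD from three independent experiments.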

[9] = test system: PNT2; assay: Cytotoxicity against human PNT2 cells assessed as inhibition of cell growth incubated for 72 hrs by WST-8 assay; format: toxicity, cell-based; settings: pnt2, 72 h; procedure, shortened: as §1
[10] = test system: U2OS; assay: Cytotoxicity against human U2OS cells harboring wild type p53 assessed as inhibition of cell growth incubated for 72 hrs by WST-8 assay; format: toxicity, cell-based; procedure, shortened: as §1
[11] = test system: NUGC-3; assay: Antiproliferative activity against human NUGC-3 cells harboring p53Y220C mutant assessed as inhibition of cell growth incubated for 72 hrs by WST-8 assay; format: functional
Procedure, shortened: (§5)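 BxPC3 or NUGC-3 cells were treated with DMSO or compound over a concentration range for 72 h before the viability read-out. Values are mean ± SD of technical triplicates from three biological experiments.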

[12] = test system: CREB-binding protein/Histone acetyltransferase p300/Cellular tumor antigen p53 (Homo sapiens), P04637+Q09472+Q92793 [Y220C]; assay: Induction of interaction between FLAG-tagged p53Y220C mutant (unknown origin) and p300/CBP expressed in human NCI-H1299 cells assessed as ternary complex formation at 10 uM incubated for 24 hrs by co-immunoprecipitation analysis; format: cell-based
Procedure, shortened: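 NCI-H1299 p53-null and p53Y220C cells were treated with DMSO or compound at 10 μM for 24 h. p53-FLAG pull-down was followed by Western blotting for associated p300. Representative of two independent experiments.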

[13] = test system: BXPC-3; assay: Antiproliferative activity against human BXPC-3 cells harboring p53Y220C mutant assessed as inhibition of cell growth incubated for 72 hrs by WST-8 assay; format: functional; procedure, shortened: as §5
[14] = test system: NCI-H1299; assay: Antiproliferative activity against human NCI-H1299 cells expressing p53Y220C mutant assessed as reduction in cell viability incubated for 3 days by WST-8 assay; format: functional; settings: NCI-H1299, 72 h, time 3 day
Procedure, shortened: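 NCI-H1299 p53Y220C cells were exposed to compound over a concentration range for 72 h, in some runs after 72 h of control or p300 siRNA, before the viability read-out. Values are mean ± SD of three independent experiments.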

[15] = test system: Cellular tumor antigen p53 (Homo sapiens), P04637 [Y220C]; assay: Stabilization of p53Y220C mutant (unknown origin) assessed as increase in melting temperature at 250 uM by […]
[16] = test system: Cellular tumor antigen p53 (Homo sapiens), P04637 [Y220C]; assay: Stabilization of FLAG-tagged p53Y220C mutant (unknown origin) expressed in human NCI-H1299 cells assessed as upregulation of GADD45A mRNA expression at 3 uM incubated for 24 hrs by RT-qPCR analysis; format: cell-based; procedure, shortened: as §4
[17] = test system: Cellular tumor antigen p53 (Homo sapiens), P04637 [Y220C]; assay: Stabilization of FLAG-tagged p53Y220C mutant (unknown origin) expressed in human NCI-H1299 cells assessed as downregulation of E2F1 mRNA expression at 3 uM incubated for 24 hrs by RT-qPCR analysis; format: cell-based; procedure, shortened: as §4
[18] = test system: CREB-binding protein/Histone acetyltransferase p300/Cellular tumor antigen p53 (Homo sapiens), P04637+Q09472+Q92793 [Y220C]; assay: AceTAC activity at FLAG-tagged p53Y220C mutant (unknown origin) expressed in human NCI-H1299 cells expressing p300/CBP assessed as increase in p53 acetylation at lysine 382 residue at 10 uM incubated for 24 hrs by western blot analysis relative to control; format: cell-based; procedure, shortened: as §2
[19] = test system: CREB-binding protein/Histone acetyltransferase p300/Cellular tumor antigen p53 (Homo sapiens), P04637+Q09472+Q92793 [Y220C]; assay: AceTAC activity at FLAG-tagged p53Y220C mutant (unknown origin ) expressed in human NCI-H1299 cells expressing p300/CBP assessed as increase in p53 acetylation at lysine 382 residue at 1 uM incubated for 24 hrs by western blot analysis; format: cell-based
Procedure, shortened: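 NCI-H1299 cells stably expressing p53Y220C, treated 24 h at 1 or 10 μM. Lysates were Western blotted for total p53 and p53 K382ac, with vinculin as loading control. Blots are representative of at least two independent experiments.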

[20] = test system: Cellular tumor antigen p53 (Homo sapiens), P04637 [Y220C]; assay: Stabilization of p53Y220C mutant (unknown origin) assessed as increase in melting temperature by […]
[21] = test system: CREB-binding protein/Histone acetyltransferase p300/Cellular tumor antigen p53 (Homo sapiens), P04637+Q09472+Q92793 [Y220C]; assay: AceTAC activity at FLAG-tagged p53Y220C mutant (unknown origin) expressed in human NCI-H1299 cells expressing p300/CBP assessed as fold increase in p53 acetylation at lysine 382 residue at 10 uM incubated for 24 hrs by western blot analysis relative to control; format: cell-based
Procedure, shortened: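 NCI-H1299 (p53Y220C) cells were exposed to 1, 3 and 10 μM for 24 h, then Western blotted. The K382ac signal was normalized to total p53Y220C and quantified from two independent experiments (±SD), relative to DMSO.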

[22] = test system: CREB-binding protein/Histone acetyltransferase p300/Cellular tumor antigen p53 (Homo sapiens), P04637+Q09472+Q92793 [Y220C]; assay: AceTAC activity at FLAG-tagged p53Y220C mutant (unknown origin) expressed in human NCI-H1299 cells expressing p300/CBP assessed as stabilization of protein by measuring increase in aggregation temperature at 100 uM incubated for 1 hr at 32 to 50 degC by CETSA analysis; format: cell-based
Procedure, shortened: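 For CETSA, NCI-H1299 (p53Y220C) stable cells were treated with DMSO or 100 μM compound for 1 h, then heated at 32 to 50 °C. Soluble p53 was detected by Western blot. Representative of at least two independent experiments.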

[23] = target: CREB-binding protein/Histone acetyltransferase p300/Cellular tumor antigen p53 (Homo sapiens, UniProt P04637+Q09472+Q92793, Y220C); assay: AceTAC activity at FLAG-tagged p53Y220C mutant (unknown origin) expressed in human NCI-H1299 cells expressing p300/CBP assessed as increase in p53 acetylation at lysine 382 residue incubated for 24 hrs by western blot analysis; format: cell-based; procedure, shortened: as §2

Structure (SMILES): CCn1c2ccc(CNC)cc2c2ccc(-c3cc(C)cs3)cc21
inhibition at 72 h, 10 µM [1]: ~30%
inhibition at 72 h, 10 µM [2]: 30%
Activity [3]: inactive
Activity [4]: 26%
Activity [5]: inactive
Activity [6]: Active
Activity [7]: inactive
Activity [8]: Active
GI50 [9]: > 10 µM
GI50 [10]: > 10 µM
GI50 [11]: 10.1 µM
Activity [12]: inactive
GI50 [13]: 14 µM
GI50 [14]: 16 µM
ΔTm [15]: 3.7 °C
Activity [16]: Active
Activity [17]: inactive

Structure (SMILES): CCn1c2ccc(CNCC(=O)NCCOc3ccc(CCc4nc5cc(-c6c(C)noc6C)ccc5n4CCN4CCOCC4)cc3F)cc2c2ccc(-c3cc(C)cs3)cc21
Activity [18]: 60%
GI50 [14]: 18 µM

Structure (SMILES): CCn1c2ccc(CNCCOCCOCCOCCOCCOCCC(=O)NCCOc3ccc(CCc4nc5cc(-c6c(C)noc6C)ccc5n4CCN4CCOCC4)cc3F)cc2c2ccc(-c3cc(C)cs3)cc21
Activity [18]: 184%
Activity [19]: Active
GI50 [14]: 5 µM

ΔTm [20]: 1 °C
Structure (SMILES): CCn1c2ccccc2c2cc(CNC)ccc21

Structure (SMILES): CCn1c2ccc(CNCCCCCCC(=O)NCCOc3ccc(CCc4nc5cc(-c6c(C)noc6C)ccc5n4CCN4CCOCC4)cc3F)cc2c2ccc(-c3cc(C)cs3)cc21
Activity [18]: 219%
Activity [19]: Active
GI50 [14]: 4 µM

Structure (SMILES): CCn1c2ccc(CNCCOCCOCCOCCn3cc(COc4ccc(CCc5nc6cc(-c7c(C)noc7C)ccc6n5CCN5CCOCC5)cc4F)nn3)cc2c2ccc(-c3cc(C)cs3)cc21
fold change (FC) [21]: 4
ΔTm [22]: 4 °C
EC50 [23]: 1.87 µM

Activity [18]: 186%
Activity [19]: Active
GI50 [14]: 4 µM
Structure (SMILES): CCn1c2ccc(CNCCOCCC(=O)NCCOc3ccc(CCc4nc5cc(-c6c(C)noc6C)ccc5n4CCN4CCOCC4)cc3F)cc2c2ccc(-c3cc(C)cs3)cc21

Structure (SMILES): CCn1c2ccc(CNCCCCCCCCC(=O)NCCOc3ccc(CCc4nc5cc(-c6c(C)noc6C)ccc5n4CCN4CCOCC4)cc3F)cc2c2ccc(-c3cc(C)cs3)cc21
Activity [18]: 103%
Activity [19]: Active
GI50 [14]: 5 µM

Structure (SMILES): CCn1c2ccc(CNCCCCCC(=O)NCCOc3ccc(CCc4nc5cc(-c6c(C)noc6C)ccc5n4CCN4CCOCC4)cc3F)cc2c2ccc(-c3cc(C)cs3)cc21
Activity [18]: 176%
Activity [19]: Active
GI50 [14]: 4 µM
